Measured values taken from ChEMBL document CHEMBL5724801, “EUbOPEN Chemogenomics Library - Multiplex” (2024).
Several values for one entry are separate records, joined by “and”; a condition that tells them apart may be missing. Identical values can stand only once.

System: HEK-293T
Experiment: Multiplex assay against HEK293T
Type: toxicity, cell-based
Settings: human
Method in brief: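 Per cents of healthy-nucleus cells form the tubulin, mitochondrial-mass and membrane-permeability phenotype values. Live cells were stained at seeding with Hoechst33342, BioTracker Green Microtubule Cytoskeleton Dye, MitoTracker Red and Annexin V Alexa Fluor 680. After compound addition they were imaged on a CQ1 microscope at 37°C and 5% CO2, and CellPathfinder machine-learning gating split them into Hoechst high-intensity objects or normal cells, normal cells into healthy, pyknosed or fragmented nuclei, and pyknosed cells into mitotic or apoptotic.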

[1] = 12 h, 1 µM, compound concentration 1 uM
[2] = 12 h, 10 µM, compound concentration 10 uM
[3] = 24 h, 1 µM, compound concentration 1 uM
[4] = 24 h, 10 µM, compound concentration 10 uM
[5] = 48 h, 1 µM, compound concentration 1 uM
[6] = 48 h, 10 µM, compound concentration 10 uM

CN1C[C@H](C(=O)N[C@]2(C)O[C@@]3(O)[C@@H]4CCCN4C(=O)[C@H](Cc4ccccc4)N3C2=O)C[C@@H]2c3cccc4[nH]cc(c34)C[C@H]21.CS(=O)(=O)O [DIHYDROERGOTAMINE MESYLATE]
Population Apoptotic (%) [1]: 38% and 46%
Population Fragmented Nuclei (%) [1]: 6% and 3%
Population Healthy Nuclei (%) [1]: 84% and 81%
Population Hoechst High Intensity Objects (%) [1]: 5%
Population Membrane Permeable-Phenotype (%) [1]: 0%
Population Mitochondria Different-Phenotype (%) [1]: 41% and 65%
Population Mitotic Cells (%) [1]: 61% and 53%
Population Normal (%) [1]: 94%
Population Pyknosed Nuclei (%) [1]: 8% and 14%
Population Tubulin-Different-Phenotype (%) [1]: 26% and 17%
Total Cell Count [1]: 418 and 285
Population Apoptotic (%) [2]: 31% and 53%
Population Fragmented Nuclei (%) [2]: 7% and 5%
Population Healthy Nuclei (%) [2]: 76% and 80%
Population Hoechst High Intensity Objects (%) [2]: 9% and 11%
Population Membrane Permeable-Phenotype (%) [2]: 0%
Population Mitochondria Different-Phenotype (%) [2]: 48% and 61%
Population Mitotic Cells (%) [2]: 68% and 46%
Population Normal (%) [2]: 90% and 88%
Population Pyknosed Nuclei (%) [2]: 15% and 13%
Population Tubulin-Different-Phenotype (%) [2]: 29% and 23%
Total Cell Count [2]: 403 and 435
Population Apoptotic (%) [3]: 28% and 51%
Population Fragmented Nuclei (%) [3]: 9% and 7%
Population Healthy Nuclei (%) [3]: 80% and 84%
Population Hoechst High Intensity Objects (%) [3]: 4% and 3%
Population Membrane Permeable-Phenotype (%) [3]: 0%
Population Mitochondria Different-Phenotype (%) [3]: 28% and 41%
Population Mitotic Cells (%) [3]: 71% and 48%
Population Normal (%) [3]: 95% and 96%
Population Pyknosed Nuclei (%) [3]: 9% and 8%
Population Tubulin-Different-Phenotype (%) [3]: 20% and 12%
Total Cell Count [3]: 621 and 341
Population Apoptotic (%) [4]: 27% and 32%
Population Fragmented Nuclei (%) [4]: 10% and 9%
Population Healthy Nuclei (%) [4]: 76% and 84%
Population Hoechst High Intensity Objects (%) [4]: 5% and 6%
Population Membrane Permeable-Phenotype (%) [4]: 0%
Population Mitochondria Different-Phenotype (%) [4]: 33% and 39%
Population Mitotic Cells (%) [4]: 72% and 67%
Population Normal (%) [4]: 94% and 93%
Population Pyknosed Nuclei (%) [4]: 13% and 6%
Population Tubulin-Different-Phenotype (%) [4]: 26% and 16%
Total Cell Count [4]: 480 and 567
Population Apoptotic (%) [5]: 29% and 28%
Population Fragmented Nuclei (%) [5]: 14% and 12%
Population Healthy Nuclei (%) [5]: 78% and 82%
Population Hoechst High Intensity Objects (%) [5]: 2%
Population Membrane Permeable-Phenotype (%) [5]: 1% and 0%
Population Mitochondria Different-Phenotype (%) [5]: 17% and 23%
Population Mitotic Cells (%) [5]: 70% and 71%
Population Normal (%) [5]: 97%
Population Pyknosed Nuclei (%) [5]: 6% and 5%
Population Tubulin-Different-Phenotype (%) [5]: 11% and 9%
Total Cell Count [5]: 1011 and 524
Population Apoptotic (%) [6]: 22% and 31%
Population Fragmented Nuclei (%) [6]: 15%
Population Healthy Nuclei (%) [6]: 76% and 77%
Population Hoechst High Intensity Objects (%) [6]: 2% and 1%
Population Membrane Permeable-Phenotype (%) [6]: 0%
Population Mitochondria Different-Phenotype (%) [6]: 20% and 21%
Population Mitotic Cells (%) [6]: 77% and 68%
Population Normal (%) [6]: 97% and 98%
Population Pyknosed Nuclei (%) [6]: 7% and 6%
Population Tubulin-Different-Phenotype (%) [6]: 12% and 11%
Total Cell Count [6]: 778 and 793

COCCNc1cc(NC(=O)N2CCCc3cc(CN4CCN(C)CC4=O)c(C=O)nc32)ncc1C#N [FGF401]
Population Apoptotic (%) [1]: 5.7% and 11.57%
Population Fragmented Nuclei (%) [1]: 1.49% and 2.8%
Population Hoechst High Intensity Objects (%) [1]: 0%
Population Membrane Permeable-Phenotype (%) [1]: 1.74% and 5.56%
Population Mitotic Cells (%) [1]: 94.3% and 88.43%
Population Normal (%) [1]: 100%
Population Pyknosed Nuclei (%) [1]: 47.16% and 84.62%
Population Tubulin-Different-Phenotype (%) [1]: 6.4% and 11.11%
Total Cell Count [1]: 335 and 143
Population Fragmented Nuclei (%) [2]: 2.52% and 7.02%
Population Hoechst High Intensity Objects (%) [2]: 0%
Population Membrane Permeable-Phenotype (%) [2]: 0.56% and 0%
Population Mitochondria Different-Phenotype (%) [2]: 28.09% and 26.67%
Population Mitotic Cells (%) [2]: 94.7% and 80.22%
Population Normal (%) [2]: 100%
Population Pyknosed Nuclei (%) [2]: 41.51% and 79.82%
Total Cell Count [2]: 318 and 114
Population Apoptotic (%) [3]: 13.08% and 17.17%
Population Fragmented Nuclei (%) [3]: 0.93% and 3.47%
Population Healthy Nuclei (%) [3]: 74.95% and 27.78%
Population Hoechst High Intensity Objects (%) [3]: 0%
Population Membrane Permeable-Phenotype (%) [3]: 1.49% and 2.5%
Population Mitochondria Different-Phenotype (%) [3]: 17.33% and 12.5%
Population Mitotic Cells (%) [3]: 86.92% and 82.83%
Population Normal (%) [3]: 100%
Population Pyknosed Nuclei (%) [3]: 24.12% and 68.75%
Population Tubulin-Different-Phenotype (%) [3]: 19.8% and 10%
Population Apoptotic (%) [4]: 12.61% and 19.59%
Population Fragmented Nuclei (%) [4]: 1.6% and 5.3%
Population Hoechst High Intensity Objects (%) [4]: 0%
Population Membrane Permeable-Phenotype (%) [4]: 1.05% and 3.57%
Population Mitochondria Different-Phenotype (%) [4]: 16.84% and 25%
Population Mitotic Cells (%) [4]: 87.39% and 80.41%
Population Normal (%) [4]: 100%
Population Tubulin-Different-Phenotype (%) [4]: 19.21% and 17.86%
Population Apoptotic (%) [5]: 7.89% and 20.99%
Population Fragmented Nuclei (%) [5]: 2.1% and 1.11%
Population Healthy Nuclei (%) [5]: 85.6% and 53.89%
Population Hoechst High Intensity Objects (%) [5]: 0%
Population Membrane Permeable-Phenotype (%) [5]: 6.24% and 0%
Population Mitochondria Different-Phenotype (%) [5]: 18.81% and 29.9%
Population Mitotic Cells (%) [5]: 92.11% and 79.01%
Population Normal (%) [5]: 100%
Population Fragmented Nuclei (%) [6]: 3.22% and 0%
Population Healthy Nuclei (%) [6]: 84.41% and 59.29%
Population Hoechst High Intensity Objects (%) [6]: 0% and 0.71%
Population Membrane Permeable-Phenotype (%) [6]: 4.23% and 1.2%
Population Mitochondria Different-Phenotype (%) [6]: 18.89% and 40.96%
Population Mitotic Cells (%) [6]: 94.37% and 80.7%
Population Normal (%) [6]: 100% and 99.29%
